High-throughput results: PubChem, The Scripps Research Institute Molecular Screening Center
Hits are enriched below; roughly 1.9% of the tested compounds scored in any of these assays.
CHRM4 agonist: human M4 muscarinic receptor agonists, primary screen, CHO-K1 cells, Fluo-8 calcium fluorescence. hit rate 0.14% among 360,000. CHO-K1 hM4/Gqi5; vehicle 0%, full acetylcholine response 100%. activation, % at 3 µM;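 active = activation above the run mean over all test wells plus 3 SD, cut at about 32% in these data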;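 also: peak over basal fluorescence ratio per well then scaled between controls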
Target sequence (P08173 whole entry, looked up): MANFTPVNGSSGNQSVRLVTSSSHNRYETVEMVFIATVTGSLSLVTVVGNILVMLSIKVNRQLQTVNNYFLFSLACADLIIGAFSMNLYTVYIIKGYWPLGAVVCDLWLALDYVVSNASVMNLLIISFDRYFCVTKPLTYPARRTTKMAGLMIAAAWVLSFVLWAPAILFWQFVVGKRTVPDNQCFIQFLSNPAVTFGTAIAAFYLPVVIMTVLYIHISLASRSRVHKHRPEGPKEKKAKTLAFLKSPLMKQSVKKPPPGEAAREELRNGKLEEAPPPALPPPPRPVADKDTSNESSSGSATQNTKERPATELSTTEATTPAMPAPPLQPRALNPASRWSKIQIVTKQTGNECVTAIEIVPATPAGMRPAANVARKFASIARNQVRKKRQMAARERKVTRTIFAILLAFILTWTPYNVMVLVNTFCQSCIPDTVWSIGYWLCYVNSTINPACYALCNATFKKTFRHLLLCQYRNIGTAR
M5 PAM: human M5 muscarinic receptor positive allosteric modulators, primary screen, CHO-K1 cells, Fluo-8 calcium fluorescence. Muscarinic acetylcholine receptor M5 (Homo sapiens), P08912. CHO-K1 hM5, ACh EC20 PAM; 0% = ACh EC20, 100% = ACh EC100. activation, % at 3 µM. hit rate 0.3% among 360,000;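 active = activation above the run cutoff, the mean activation of all test compounds plus 3 SD, cut at about 18% in these data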
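System – CHO-K1 hM5 cells · Compound – 3 µM, single dose · Incubation – compound preincubation 140 s before EC20 acetylcholine addition · Technique – Fluo-8 calcium fluorescence · Measure – Max/basal fluorescence ratio as % of EC20–EC100 ACh window · Benchmarks – low control EC20 acetylcholine (0%), high control EC100 acetylcholine (100%) · Replication – singlicate, one well per test compound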
CHRM4 antagonist: human M4 muscarinic receptor antagonists, primary screen, CHO cells, Fluo-8 calcium fluorescence; Muscarinic acetylcholine receptor M4 (Homo sapiens), P08173; CHO-hM4 cells, ACh EC80; inhibition, % at 3 µM; hit rate 0.73% among 360,000; AID 624125, 2012;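 active = inhibition above its plate's cutoff, the mean inhibition of sample wells plus 3 SD, cut at about 27% in these data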
CHRM4 PAM: human M4 muscarinic receptor positive allosteric modulators, primary screen, CHO-K1 cells, Fluo-8 calcium fluorescence; CHO-K1 hM4/Gqi5, ACh EC20; 0% = ACh EC20, 100% = maximal ACh; activation, % at 3 µM; hit rate 0.4% among 360,000;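 active = activation above its plate's cutoff, the mean activation of sample wells plus 3 SD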
CHRM5 agonist: human M5 muscarinic receptor agonists, primary screen, CHO-K1 cells, Fluo-8 calcium fluorescence | Muscarinic acetylcholine receptor M5 (Homo sapiens), P08912 | CHO-K1 hM5 cells; 0% DMSO wells, 100% maximal acetylcholine response | activation, % at 3 µM | hit rate 0.19% among 360,000 | AID 624037, 2012;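 active = activation above the run's mean over test compounds plus 3 SD, cut at about 23% in these data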;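 also: signal is peak over basal fluorescence ratio across the kinetic read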
M5 antag: human M5 muscarinic receptor antagonists, primary screen, CHO cells, Fluo-8 calcium fluorescence; Muscarinic acetylcholine receptor M5 (Homo sapiens), P08912; AID 624040, 2012; hit rate 0.59% among 360,000; inhibition, % at 3 µM; CHO-hM5 cells, ACh EC80;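 active = inhibition above a per-plate cutoff, the mean of that plate's test compounds plus 3 SD, cut at about 27% in these data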
Hits are given with their value; i = inactive; ! = not active in a repeat.

SMILES	CHRM4 agonist	M5 PAM	CHRM4 antagonist	CHRM4 PAM	CHRM5 agonist	M5 antag
CS(=O)(=O)N1CCC(C(=O)Nc2ccc(C(N)=O)cc2)CC1	i	i	i	i	i	i
Cc1cc(OCC(=O)Nc2cccc(S(=O)(=O)N3CCCCC3)c2)ccc1Cl	i	i	i	i	i	i
CC(=O)N1CCCc2cc(S(=O)(=O)N3CCCC(C(=O)N4CCN(c5cc(C)ccc5C)CC4)C3)ccc21 (stereo unspecified)	37	i	i	i	i	i
O=C(OCC(=O)N1CCOCC1)c1ccc(Cl)c(S(=O)(=O)N2CCc3ccccc32)c1	i	i	i	i	i	i
CCc1nc2c(OCc3ccc(C#N)cc3)cccn2c1N(C)C(=O)c1ccco1	i	i	i	i	i	i
Cc1c(C=O)c2ccccn2c1C(=O)c1ccccc1Cl	i	i	55	i	i	i
O=C1CCCCC1C(O)(C(=O)c1ccccc1)c1ccccc1 (stereo unspecified)	i	i	i	i	i	i
O=C(O)c1ccc(NC2=C/C(=N/S(=O)(=O)c3cccs3)c3ccccc3C2=O)cc1	i	i	i	i	i	i
O=C(NCc1ccccc1)C(c1ccco1)N(C(=O)c1ccccn1)c1ccccc1 (stereo unspecified)	i	i	i	i	i	49
O=C(Cn1cnc2c(NCc3ccccc3)ncnc21)NCCCc1ccccc1	i	i	i	i	i	i
O=S1(=O)N=C(Nc2ccc(O)cc2)c2ccccc21	i	21	i	i	i	i
c1ccc(N2OCC3Cn4c(nc5ccccc54)C32)cc1 (stereo unspecified)	i	i	i	24	i	i
NS(=O)(=O)c1ccc(CCNC(=O)c2ccc3c(c2)N(Cc2ccccc2)CCS3)cc1	i	i	i	i	i	31
COc1cc(/C=C2/SC(=S)N(Cc3ccccc3)C2=O)cc(Cl)c1O	i	i	i	i	i	33
CCOc1cccc(/C=C(/C#N)c2nc3ccccc3[nH]2)c1OCC(=O)O	i	i	i	i	i	i
CN(C)c1nc(Cl)nc2c1nc(Cl)n2C1CCCCO1 (stereo unspecified)	i	i	i	i	i	i
COCC1CCCN(Cc2nc(C(c3ccccc3)c3ccccc3)no2)C1 (stereo unspecified)	i	i	i	i	i	i
COc1ccccc1NS(=O)(=O)c1cccc(NC(=O)Nc2ccc(Cl)cc2)c1	i	i	46	i	i	66
COC(=O)c1ccc2nc(-c3ccccc3)c(Cc3cccc(F)c3)n2c1	i	i	i	i	i	i
CN(C)c1cc[n+](CC(=O)N2c3ccccc3Sc3ccccc32)cc1	i	i	48	i	i	i
Cn1c(SCc2ccc(Br)cc2)nc2ccccc2c1=O	i	i	i	i	i	i
COc1ccc2c(c1)C=C(CN1CCN(C3CCCC3)C(CCO)C1)CO2 (stereo unspecified)	i	i	73	i	i	i
CCC1(c2ccc(F)cc2)NC(=O)N(CC(=O)Nc2ccccc2Cl)C1=O (stereo unspecified)	i	i	i	i	33.0	i
CC(C)N1CN(c2ccccc2)C(=S)N(c2ccccc2)C1	i	i	i	18	i	i
CC(=O)O[C@H]1C[C@@]2(C)[C@@H](C[C@@H](O)[C@H]3[C@@]4(C)CC[C@@H](O)[C@@H](C)[C@@H]4CC[C@@]32C)/C1=C(\CCC=C(C)C)C(=O)O	i	i	81!	i	i	44!
SMILES	CHRM4 agonist	M5 PAM	CHRM4 antagonist	CHRM4 PAM	CHRM5 agonist	M5 antag
CCCN1C(=O)S/C(=C/c2ccc(N3CCOCC3)o2)C1=O	i	i	31	i	i	i
COc1ccc(C2=Nn3c(nnc3-c3ccccc3OC)SC2)cc1OCC1CC1	i	i	i	i	i	i
C=CCN1C(=O)/C(=C2/Sc3ccccc3N2CC)SC1=S	i	i	i	i	i	i
CC1CCN(CC(=O)Nc2ccccc2-c2ccccc2)CC1	i	i	27	i	i	i
CCCc1cc(=O)oc2cc(OCc3cc(OC)c(OC)c(OC)c3)c(Cl)cc12	i	i	i	i	i	i
Cc1occc1-c1nnc(SCC(=O)Nc2nc(C(C)(C)C)cs2)o1	i	i	i	i	i	30
Cc1ccc(S(=O)(=O)N2CC3(O)CN(C(=O)OC(C)C)N(C(=O)OC(C)C)CC3(OC(=O)NC3CCCC3)C2)cc1 (stereo unspecified)	i	i	i	i	i	i
CCN(C(=O)c1ccc(C(C)(C)C)cc1)c1nnc(Cn2nnc3ccccc32)s1	i	i	29	i	i	33
CCCCCCCCN1N=N[C@H]2[C@H]1[C@@H]1C[C@H]2N(C(=O)OC(C)(C)C)O1	i	i	30.8	i	i	i
Cc1cc(C)c(C)c(S(=O)(=O)N2CCN(c3ncnc4sc(C)c(C)c34)CC2)c1C	i	i	i	i	i	i
COc1ccc(-c2nnc(N3CCOCC3)c3ccccc23)cc1	i	i	i	i	i	i
O=C(NCCOc1ccccc1)[C@@H]1CCCN1C(=O)c1cccs1	i	i	i	i	i	i
O=C(NNC(=S)Nc1cccc(C(F)(F)F)c1)c1cccc(Cl)c1	i	i	i	i	i	46
Cc1ccc(F)cc1NC(=O)CCc1c(C)[nH]c(=O)c(C#N)c1C	i	i	i	i	i	i
CC1Cc2cc(S(=O)(=O)N3CCC(C(=O)N4CCN(c5ccccc5F)CC4)CC3)ccc2N1C(=O)C1CC1 (stereo unspecified)	i	i	37	i	i	30
COc1ccc(CCNC(=O)c2sc(=S)n(C)c2N)cc1	i	i	i	i	i	i
CCCCc1nc2sc3c(=O)n(N)cnc3c2c2c1CCCC2	i	i	i	i	i	i
CCOC(=O)C(=O)Nc1nnc(Cc2ccc(OC)c(OC)c2)s1	i	i	i	i	i	i
CCOc1ccc2c(c1)N(C(=O)CN1C(=O)CCC1=O)C(C)(C)C=C2C	i	i	i	i	i	i
CCN(CC)CCOC(=O)C1(C2CCCCC2)CCCCC1	i	i	98	i	i	99
